Results: the EternaBench riboswitch data

Test system: MS2 coat protein
Assay: apparent Kd, MS2 coat protein; higher = weaker binding; RNA-MaP array
In short: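 The designed RNAs, transcribed from sequenced DNA templates on an Illumina sequencing chip, were incubated with fluorescently labeled MS2 coat protein at room temperature. Protein ranged from 1.5 nM to 3 μM, with 0.8–1.5 h incubation at the lowest and 10–20 min at the highest concentrations, in Tris-HCl pH 7.5 buffer with KCl, MgCl2, BSA, DTT, tRNA and Tween20, with or without input ligand. The median of per-cluster binding-curve fits gives the apparent Kd, and designs measured on fewer than 10 clusters were excluded.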

[1] = designed as: ON switch for flavin mononucleotide, no ligand
[2] = ligand present: flavin mononucleotide, designed as: ON switch for flavin mononucleotide
[3] = designed as: OFF switch for flavin mononucleotide, no ligand
[4] = ligand present: flavin mononucleotide, designed as: OFF switch for flavin mononucleotide
[5] = designed as: OFF switch for tryptophan, no ligand
[6] = ligand present: tryptophan, designed as: OFF switch for tryptophan
[7] = designed as: OFF switch for theophylline, no ligand
[8] = ligand present: theophylline, designed as: OFF switch for theophylline
[9] = designed as: ON switch for tryptophan, no ligand
[10] = ligand present: tryptophan, designed as: ON switch for tryptophan

Sequence	apparent Kd [3]	apparent Kd [4]	other results
GCUGCACAUGAGGAUCACCCAUGUACCCUACUGAGAGGAUAUGUGAUCCGUUAGCAAUCCACAGAAGGCUCGGUUC	–	–	apparent Kd [1]: 51.2 nM; apparent Kd [2]: 10.5 nM
UCUCGGUAAGGAUAUAAAGCGACUCACAUGAGGAUCACCCAUGUUGUCGUCGUGGGCACAUUAGAAGGUACCAUUC	7.06 nM	6.3 nM	–
ACCCACAGAGGAUAUACAGCGAAACCUCAUAUUAAAUAUUCACAUGAGGAUCACCCAUGUAGAAGGCUGGAGAA	10.9 nM	38.8 nM	–
ACAUGAGGAUCACCCAUGUUGUCAUAGCAACUUUACAGGAGGAGAAGGCGAGGUUGGGCUGCCCUCGAGGAUAUCCGUAGAAAA	–	–	apparent Kd [1]: 10.4 nM; apparent Kd [2]: 6.45 nM
GUCAUUCUCAACAUGAGGAUCACCCAUGUCGGUUAUCUGGGCUAGGAUAUCACGAUGCCACUGCGUGAGAAGGAGCGUUCGAUA	67.3 nM	27.5 nM	–
AGACGGUUACAGGAUAUGACUACUGCUAGAGCAUCAGAAGGGUAUACAUGAGGAUCACCCAUGUCUUCACGGCG	10.1 nM	9.62 nM	–
UUAUGUGACGAGGAUAUGAAAAGGAGUGGUGAAUCAGAAGGCGUAACAUGAGGAUCACCCAUGUCAGUGGGCCU	49.6 nM	71.3 nM	–
AACAAAAGGAAGAAGGCAGUUAAACAUGAGGAUCACCCAUGUGGGACGCGGGAAAUCAACGAGACUGAGGAUAUUCAUUAAGAA	9.84 nM	20.9 nM	–
UCCUAGCGACAGAAGGUAGGCAAGAGACGCCCUCAACGACAUGAGGAUCACCCAUGUGGGACCACUAAGGAUAUGUAUGCCGAC	84.6 nM	66.5 nM	–
AUGUUAAGACAGGAUAUCCAAGCUCUAGCGUCAGGAGAAGGGUCAACAUGAGGAUCACCCAUGUGUAGUCUUCG	7.48 nM	15.2 nM	–
GAAUCUACAAACGAUACCAGAUCCGGCUGCCACAUGAGGAUCACCCAUGUCUAGCGACUCAUCCCUUGGCAGCGUGUGCAUCCCG	–	–	apparent Kd (designed as: ON switch for theophylline, no ligand): 508 nM; apparent Kd (ligand present: theophylline, designed as: ON switch for theophylline): 781 nM
CAAUCUACCACCGGCCUACUGUACACUCGCCGAGGACCGGUACGGCCGCCACUCGACGUUCGACAUGAGGAUCACCCAUGUGGGU	–	–	apparent Kd [5]: 168 nM; apparent Kd [6]: 334 nM
ACAAUAAAUCAAGGAUAUGAACGAAGCAAGUGAUCAGAAGGUGAAAUAAACCCAUAAACUCCAACAUGAGGAUCACCCAUGUGA	–	–	apparent Kd [1]: 54 nM; apparent Kd [2]: 35.5 nM
AUGUAACAUGAGGAUCACCCAUGUAAGGAUAUGCAACAAAACUCUGAAUCGUAAGUUCGCAGAAGGUACAUUAG	28.4 nM	27.3 nM	–
AUUGAACAUGAGGAUCACCCAUGUGCGGGUGGUAUAGGAUAUGCAGGAUCCUAAGAGUAAGCAGAAGGAUACACCG	–	–	apparent Kd [1]: 445 nM; apparent Kd [2]: 33.4 nM
CCAGAAGCAGGAUAUACAUGAGGAUCACCCAUGUUAAACAAUAUGACGAGCAUAGUCAGUAGAAGGGCAACUCA	18.8 nM	16.1 nM	–
AGACCGGCUCAGGAUAUGUACAGGACAUACUCAACAGAAGGGAGUACAUGAGGAUCACCCAUGUCUGGGUAGAU	488 nM	371 nM	–
ACCCGACAUGAGGAUCACCCAUGUGGUUUCGGUCGAGGAUAUUCAAUCUGAAUUAUGUAGGAAGAAGGCGAUACCC	–	–	apparent Kd [1]: 173 nM; apparent Kd [2]: 78 nM
GCAUUCGGAUUAGGAUAUCUACAUCAUUCGUUUGGGAUAGAGCUACAUGAGGAUCACCCAUGUGUAGAGAAGGAAUAUGAACAC	–	–	apparent Kd [1]: 79 nM; apparent Kd [2]: 83.9 nM
GGUUAACAUGAGGAUCACCCAUGUUAGGAUAUGCUACAGAGUCUGGUCCCUGGAAAUGGCAGAAGGAACGUGUU	17.2 nM	16.2 nM	–
GAAGAGAGGAUACCGUUUGUAUACAACGAUACCAGUGGUAUGUAUCACCCUUGGCAGCGUGAGACAUGAGGAUCACCCAUGUGGC	–	–	apparent Kd [7]: 21.2 nM; apparent Kd [8]: 21.6 nM
CUUCGGCCCAGGGAGAUGACCACAUGAGGAUCACCCAUGUACAGAAGGAGUAUCGGUAGGCCAUACUAGGAUAUGUGAAUAGAC	–	–	apparent Kd [1]: 25.8 nM; apparent Kd [2]: 31.4 nM
CUGUUUGGAGAGGAUAUGUCGGGAAGCUAAUCAACAGAAGGCUCAACAUGAGGAUCACCCAUGUCGGGUGCGUA	16.8 nM	49.1 nM	–
CGCUACAUAGCGGCCGCCACUGUCAUGGCUACGAUAGGUCACUCGUACAUGAGGAUCACCCAUGUCAGGACCGGGCUAUCCUCGC	–	–	apparent Kd [5]: 92.9 nM; apparent Kd [6]: 203 nM

Sequence	apparent Kd [3]	apparent Kd [4]	other results
ACGGGUGACAAGAAGGGCUAGGUAACAUGCCGUAGACUAGAAUAACAUGAGGAUCACCCAUGUAAGCAGGAUAUUGUAUAAUAA	–	–	apparent Kd [1]: 156 nM; apparent Kd [2]: 52.8 nM
UCUCACAUGAGGAUCACCCAUGUUAAGGCCCGAGGACCGGUACGGCCGCCACUCGUUGGAAGCCGGUAACGUACGAAUCUUCCGU	–	–	apparent Kd [9]: 17.9 nM; apparent Kd [10]: 24 nM
GUUGGAUUUGUGAGGAUAUGGCCGUGACAUUUGGACCAGAAGGCACAUGAGGAUCACCCAUGUAUUGAAGAACG	23.3 nM	53.4 nM	–
AUGUUCCGUUAGAAGGUGUUGAGUGGAGGCUCACAAGGAUAUAACUUCCUCGUCGAUGACAUGAGGAUCACCCAUGUAGCACAA	50.3 nM	38.1 nM	–
GAGACAGGGCAGAAGGUUCUAAACGGCUAAAUGAAAGGAUAUGCAAACAUUGACAUGAGGAUCACCCAUGUGUUAAAAGCUACG	12.1 nM	9.88 nM	–
UAGUACAUGAGGAUCACCCAUGUCGGAGGUCGAGGACCGGUACGGCCGCCACUCGGUCAUGCCCUACGAUACGACAGGAAUCUGU	–	–	apparent Kd [9]: 22.2 nM; apparent Kd [10]: 16.8 nM
CCCACAAGCACGGCCGCCACUAUAUUAAUUACUGUCCUAGAACAUGAGGAUCACCCAUGUUAAUGUAGGACCGGGUGCGGGCCCG	–	–	apparent Kd [5]: 9.57 nM; apparent Kd [6]: 12.8 nM
UGGCACAAGUUAGGAUAUAGCACUUCUGUAAAGCUAGAAGGAACGUUGCACAUGAGGAUCACCCAUGUCAGUAAUUGAUAUGUA	10.1 nM	12.6 nM	–
GACAGCAUCCGAGGAUAUAUGUACGUAAUCAAACCACAUGAGGAUCACCCAUGUCCUCUAGGUUCAUAGAAGGCGGUUUAGCGU	455 nM	750 nM	–
GUACAGGAGGAAGGAUAUAAUGCACAUGAGGAUCACCCAUGUAAGAGGAAAUCACCAUAACUGAUUUAGAAGGACCAGCAAAAC	12 nM	11.3 nM	–
CGACAUUAAACAUGAGGAUCACCCAUGUGACCCUAUUGUCCAAAGGAUAUCUUAUGAAUAGAGAAAGAGAAGGUUGUAUUCCCA	241 nM	196 nM	–
CCGGGCGCUUAACAGGAUAUAGCAGUACAUACAUGAGGAUCACCCAUGUCUAUCUUGUAAUAAAGCUAGAAGGGUUCAUCCGAGGU	–	–	apparent Kd [1]: 14 nM; apparent Kd [2]: 9.84 nM
AAAUGCAUUCGAGGAUAUGUCAUGAUGUUGUAAACAGAAGGCGAGGCAUCGACAUGAGGAUCACCCAUGUGCACAGGUAAAAGU	–	–	apparent Kd [1]: 37.6 nM; apparent Kd [2]: 16.4 nM
CCGCACAUGAGGAUCACCCAUGUUCCCAGUCAACUAGGAGCCAAGGAUAUCGUUCGCGAGUGCACCGAGAAGGUGGCCCAUGAA	–	–	apparent Kd [1]: 193 nM; apparent Kd [2]: 72.6 nM
UGCCAACAUGAGGAUCACCCAUGUCAGGAUAUCCGGGAGCACUUCAGUAGAAUCCGCUGGAGAAGGGACAUAGG	24.3 nM	21.7 nM	–
UAAUCAGUGAUAGGAUAUCGUAGCUCAGAUAGGCGAGAAGGAUCUGACUCCACAUGAGGAUCACCCAUGUUGUACAUACAGGAC	–	–	apparent Kd [1]: 19.5 nM; apparent Kd [2]: 17.1 nM
AAACAGGAAGGAUAUACAUGAGGAUCACCCAUGUCAAAUAAAACAAAUAAGCAAGAAUGUAGAAGGACCAAAAU	17.2 nM	12.8 nM	–
UUAGAUCGUGUCAGGAUAUCGGACCGGCCCGCCUCCGAGAAGGGACAUGAGGAUCACCCAUGUCACGGUCCAUU	7.73 nM	7.84 nM	–
UGUCCCACGCAAGUACAUGAGGAUCACCCAUGUCUGAACCAGAGAAGGAGAGUUAUACUGGAAAUCUAGGAUAUCUGACAGACU	43.3 nM	50.5 nM	–
CCUUUUAUUAAUGAUACCAGCGUAUUAAGCAUCACCUUGGACAUGAGGAUCACCCAUGUACGCCCUUGGCAGCAUACCACUGGGU	–	–	apparent Kd [7]: 42.5 nM; apparent Kd [8]: 53.4 nM
AAAAGGGCAGGAUAUACAUGAGGAUCACCCAUGUUAAAGCCAACAAGAAGUUCCACUGGUAGAAGGGCCAUAGA	8.89 nM	8.55 nM	–
CUCCCAAACAAGAAGGGCGUCGAGUACGGUGAACUUGCCACAUAACAUGAGGAUCACCCAUGUACGCAGGAUAUUGGAGCGUUU	138 nM	234 nM	–
GCGGACGAUGAGAAGGUAGUAAGGUAGGACAUGAGGAUCACCCAUGUAUGAACUAUCCCAACAACUAAGGAUAUCAGCAACCCU	7.34 nM	5.77 nM	–
